# Laboratory results from PMC7717620 (Nucleosides, nucleotides & nucleic acids, 2019).
# “Also recorded” adds a separate entry of the source.
# Tests used:
# [1] = test system: primary monkey hepatocytes; test: intracellular metabolism in primary monkey hepatocytes; format: in vitro ADME; conditions: 50 μM, 4 h
# [2] = test system: primary human hepatocytes; test: intracellular metabolism in primary human hepatocytes; format: in vitro ADME; conditions: 50 μM, 4 h
# HepG2 cells [3] = test: intracellular metabolism in HepG2 cells; format: in vitro ADME, human; conditions: HepG2, 50 μM, 4 h
# human cardiomyocytes [4] = test: cellular accumulation and metabolism in human cardiomyocytes; format: in vitro ADME; conditions: 10 μM
# human cardiomyocytes [5] = test: recording of human cardiomyocyte beating patterns; format: cell-based
# primary rat hepatocytes = test: intracellular metabolism in primary rat hepatocytes; format: in vitro ADME; conditions: 50 μM, 4 h
# [6] = single dose escalation and seven day repeat dosing in dogs; conditions: dog, in vivo
# [7] = test system: primary mouse hepatocytes; test: intracellular metabolism in primary mouse hepatocytes; format: in vitro ADME; conditions: 50 μM, 4 h
# HepG2 cells [8] = conditions: up to 50 μM; cited from earlier work
# [9] = single dose escalation and seven day repeat dosing in rats; conditions: rat, in vivo
# primary dog hepatocytes = test: intracellular metabolism in primary dog hepatocytes; format: in vitro ADME; conditions: 50 μM, 4 h
# various cell lines = conditions: up to 100 μM; cited from earlier work
# [10] = test system: HCV genotype 1 b RNA replication; test: subgenomic HCV replicon system, inhibition of HCV RNA replication in Huh-7 cells; format: cell-based, hepatitis C virus; conditions: HCV genotype 1 b subgenomic replicon
# Method in brief: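 HCV genotype 1b subgenomic replicon in Huh-7 cells. HCV RNA and cellular ribosomal RNA were extracted and amplified, so replication and cytotoxicity were read in the same cells.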
# Huh-7 cells = test: intracellular metabolism in Huh-7 cells; format: in vitro ADME, human; conditions: Huh-7, 50 μM, 4 h
smiles,measurement,setting,value
"CC(C)OC(=O)CCc1ccccc1OP(=O)(N[C@@H](C)C(=O)OC(C)C)OC[C@H]1O[C@@H](n2cnc3c(N)nc(N)nc32)[C@](C)(O)[C@@H]1O (stereo partly drawn) [DAPN-PD, Isopropyl 3-(2-(((((2R,3R,4R,5R)-5-(2,6-diamino-9H-purin-9-yl)-3,4-dihydroxy-4-methyltetrahydrofuran-2-yl)methoxy)(((S)-1-isopropoxy-1-oxopropan-2-yl)amino)phosphoryl)oxy)phenyl)propanoate]",Intracellular concentration: Prodrugs,[1],160 ± 4 pmol/10^6 cells
same,Intracellular concentration: Prodrugs,[2],70 ± 6 pmol/10^6 cells
same,Intracellular concentration: Prodrugs,HepG2 cells [3],390 ± 33 pmol/10^6 cells
same,Intracellular concentration in human cardiomyocytes: Prodrugs,human cardiomyocytes [4]; 4 h,70 ± 3 pmol/10^6 cells
same,Intracellular concentration in human cardiomyocytes: Prodrugs,human cardiomyocytes [4]; 8 h,51 ± 1 pmol/10^6 cells
same,"intact prodrug level, times lower than BMS-986094","human cardiomyocytes [4]; human cardiomyocytes, 8 h",16 times
same,Beating rate of human cardiomyocytes,"human cardiomyocytes [5]; 2 μM, 2 h",33.5 ± 0.7 beats/minute
same,Beating rate of human cardiomyocytes,"human cardiomyocytes [5]; 2 μM, 4 h",34.0 ± 0 beats/minute
same,Beating rate of human cardiomyocytes,"human cardiomyocytes [5]; 2 μM, 8 h",37.0 ± 0 beats/minute
same,Beating rate of human cardiomyocytes,"human cardiomyocytes [5]; 2 μM, 12 h",36.0 ± 0 beats/minute
same,Beating rate of human cardiomyocytes,"human cardiomyocytes [5]; 2 μM, 24 h",34.0 ± 1.4 beats/minute
same,Beating rate of human cardiomyocytes,"human cardiomyocytes [5]; 2 μM, 48 h",27.5 ± 0.7 beats/minute
same,change in beating rate or rhythm of cardiomyocytes (observation),"human cardiomyocytes [5]; 2 μM, up to 48 h",did not observe beating changes
same,Beating rate of human cardiomyocytes,"human cardiomyocytes [5]; 10 μM, 2 h",24.5 ± 0.7 beats/minute
same,Beating rate of human cardiomyocytes,"human cardiomyocytes [5]; 10 μM, 4 h",23.5 ± 0.7 beats/minute
same,Beating rate of human cardiomyocytes,"human cardiomyocytes [5]; 10 μM, 8 h",26.0 ± 1.4 beats/minute
same,Beating rate of human cardiomyocytes,"human cardiomyocytes [5]; 10 μM, 12 h",25.5 ± 0.7 beats/minute
same,Beating rate of human cardiomyocytes,"human cardiomyocytes [5]; 10 μM, 24 h",25.5 ± 0.7 beats/minute
same,Beating rate of human cardiomyocytes,"human cardiomyocytes [5]; 10 μM, 48 h",25.5 ± 0.7 beats/minute
same,change in beating rate or rhythm of cardiomyocytes (observation),"human cardiomyocytes [5]; 10 μM, up to 48 h",changes to both beat rate and rhythm were noted; also recorded: caused the beat rate to decrease
same,Beating rate of human cardiomyocytes,"human cardiomyocytes [5]; 50 μM, 2 h",21.5 ± 0.7 beats/minute
same,Beating rate of human cardiomyocytes,"human cardiomyocytes [5]; 50 μM, 4 h",21.0 ± 0 beats/minute
same,Beating rate of human cardiomyocytes,"human cardiomyocytes [5]; 50 μM, 8 h",22.0 ± 0 beats/minute
same,Beating rate of human cardiomyocytes,"human cardiomyocytes [5]; 50 μM, 12 h",21.0 ± 0 beats/minute
same,Beating rate of human cardiomyocytes,"human cardiomyocytes [5]; 50 μM, 24 h",19.0 ± 0 beats/minute
same,Beating rate of human cardiomyocytes,"human cardiomyocytes [5]; 50 μM, 48 h",17.0 ± 0 beats/minute
same,rhythm of cardiomyocytes (observation),human cardiomyocytes [5]; 10 and 50 μM,altered and irregular
same,change in beating rate of cardiomyocytes (observation),"human cardiomyocytes [5]; 10 and 50 μM, up to 48 h",the beating rate dropped within 2 h then remained at a reduced rate out to 48 h
same,Intracellular concentration: Prodrugs,primary rat hepatocytes,0.90 ± 0.50 pmol/10^6 cells
same,NOAEL at 7 day,[6],< 40 mg/kg/day
same,Intracellular concentration: 2’-C-Me-G,[7],BLOQ
same,Intracellular concentration: Prodrugs,[7],13 ± 1 pmol/10^6 cells
same,mitochondrial toxicity or increase in lactic acid levels,HepG2 cells [8],no mitochondrial toxicity or increase in lactic acid levels
same,NOAEL at 7 day,[9],< 40 mg/kg/day
same,Intracellular concentration: Prodrugs,primary dog hepatocytes,6.3 ± 1.5 pmol/10^6 cells
same,in vitro cytotoxicity in various cell lines,various cell lines,no in vitro cytotoxicity
same,Replicon Huh-7 EC50,[10],sub-micromolar
same,Intracellular concentration: Prodrugs,Huh-7 cells,170 ± 4 pmol/10^6 cells
